Active and inactive are the calls of the source. No cut-off for these calls is given here.
How the values were obtained:
[1] = target: T1, Proteasome Macropain subunit MB1 (Homo sapiens, UniProt P28074); assay: Inhibition of chymotrypsin like activity of human 20S proteasome after 1 hr by luminescence assay
T1 sequence (P28074 whole entry): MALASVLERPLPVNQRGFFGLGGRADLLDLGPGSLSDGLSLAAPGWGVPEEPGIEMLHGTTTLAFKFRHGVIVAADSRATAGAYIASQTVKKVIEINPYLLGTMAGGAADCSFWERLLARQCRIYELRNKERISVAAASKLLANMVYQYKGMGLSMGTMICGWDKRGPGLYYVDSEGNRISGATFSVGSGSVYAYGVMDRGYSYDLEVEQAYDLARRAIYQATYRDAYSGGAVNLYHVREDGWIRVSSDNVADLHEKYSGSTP

[2] = target: T2, Proteasome Macropain subunit MB1 (Homo sapiens) (UniProt P28074); assay: Inhibition of human 20S proteasome beta 5 subunit assessed as non-cyclized product formation after 5 to 10 mins by FT-MS analysis
T2 sequence (whole entry): T1 sequence (P28074 whole entry)
Method in brief: (§1)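 Purified human 20S proteasome (1.4 μM) incubated at 23 °C with a 10-fold molar excess of inhibitor in pH 7.5 buffer (10 mM Tris/HCl, 1 mM EDTA, 1 mM DTT, <1% DMSO) for varying times. Reactions stopped by denaturing quench, desalted on C4 tips, eluted with 70:30:0.1 acetonitrile–water–formic acid, then analysed by mass spectrometry to follow each step of subunit modification.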

[3] = target: T1, Proteasome Macropain subunit MB1; assay: Inhibition of chymotrypsin like activity of 20S proteasome in HEK293 cells after 24 hrs by microscopic analysis; type: cell-based
Method in brief: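 Image-based screen in a stably transfected HEK cell line expressing a GFP-tagged proteasomal substrate. Proteasomal inhibition is read out by cellular fluorescence.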

[4] = target: T2, Proteasome Macropain subunit MB1 (Homo sapiens); assay: Inhibition of human 20S proteasome beta 5 subunit assessed as hydrolysis of non-cyclized product after 48 hrs by FT-MS analysis; method in brief: as §1
[5] = target: T2, Proteasome Macropain subunit MB1 (Homo sapiens); assay: Inhibition of human 20S proteasome beta 5 subunit assessed as hydrolysis of non-cyclized product after 48 hrs by ESI-TOF analysis; method in brief: as §1
[6] = target: T2, Proteasome Macropain subunit MB1 (Homo sapiens); assay: Inhibition of human 20S proteasome beta 5 subunit assessed as non-cyclized product formation after 5 to 10 mins by ESI-TOF analysis; method in brief: as §1
[7] = target: T2, Proteasome Macropain subunit MB1 (Homo sapiens); assay: Inhibition of human 20S proteasome beta 5 subunit assessed as cyclized acylated protein adduct formation after 48 hrs by FT-MS analysis; method in brief: as §1
[8] = target: T2, Proteasome Macropain subunit MB1 (Homo sapiens); assay: Inhibition of human 20S proteasome beta 5 subunit assessed as cyclized acylated protein adduct formation after 48 hrs by ESI-TOF analysis; method in brief: as §1
[9] = target: T2, Proteasome Macropain subunit MB1 (Homo sapiens); assay: Inhibition of human 20S proteasome beta 5 subunit assessed as cyclized acylated protein adduct formation after <20 mins by FT-MS analysis; method in brief: as §1
[10] = target: T2, Proteasome Macropain subunit MB1 (Homo sapiens); assay: Inhibition of human 20S proteasome beta 5 subunit assessed as cyclized acylated protein adduct formation after <20 mins by ESI-TOF analysis; method in brief: as §1

Row | Compound | IC50 [1] | inhibition [2] | EC50 [3] | inhibition [4] | inhibition [5] | inhibition [6] | inhibition [7] | inhibition [8] | inhibition [9] | inhibition [10]
1 | COC(=O)C[C@H]1C(=O)N[C@@]2([C@@H](O)C3CCCCC3)C(=O)O[C@@]12C | 500 nM | – | – | – | – | – | – | – | – | –
2 | C[C@@]12OC(=O)[C@]1([C@@H](O)C1CCCCC1)NC(=O)[C@@H]2CCCCl | 50 nM | Active | 90 nM | inactive | inactive | Active | inactive | inactive | – | –
3 | C[C@@]12OC(=O)[C@]1([C@@H](O)C1CC1)NC(=O)[C@@H]2CCCl | 28 nM | – | 360 nM | – | – | – | – | – | – | –
4 | C[C@@]12OC(=O)[C@]1([C@@H](O)C1CCCCC1)NC(=O)[C@@H]2CCCl | 23 nM | Active | 10 nM | – | – | Active | – | – | Active | Active
5 | C[C@@]12OC(=O)[C@]1([C@@H](O)Cc1ccccc1)NC(=O)[C@@H]2CCCl | 500 nM | – | 332 nM | – | – | – | – | – | – | –
6 | C[C@@]12OC(=O)[C@]1([C@@H](O)C1CCCCC1)NC(=O)[C@@H]2CC=O | 330 nM | – | – | – | – | – | – | – | – | –
7 | C[C@@]12OC(=O)[C@]1([C@@H](O)[C@@H]1C=CCCC1)NC(=O)[C@@H]2CCCl [MARIZOMIB] | 22 nM | Active | – | – | – | Active | – | – | Active | Active
